Results of several laboratories.
Protocols differ between the studies behind these lines.
Target: Serine/threonine-protein kinase Nek10 (NEK10, Homo sapiens, UniProt Q6ZWH5)
Residues used in one study (Q6ZWH5 1-1172): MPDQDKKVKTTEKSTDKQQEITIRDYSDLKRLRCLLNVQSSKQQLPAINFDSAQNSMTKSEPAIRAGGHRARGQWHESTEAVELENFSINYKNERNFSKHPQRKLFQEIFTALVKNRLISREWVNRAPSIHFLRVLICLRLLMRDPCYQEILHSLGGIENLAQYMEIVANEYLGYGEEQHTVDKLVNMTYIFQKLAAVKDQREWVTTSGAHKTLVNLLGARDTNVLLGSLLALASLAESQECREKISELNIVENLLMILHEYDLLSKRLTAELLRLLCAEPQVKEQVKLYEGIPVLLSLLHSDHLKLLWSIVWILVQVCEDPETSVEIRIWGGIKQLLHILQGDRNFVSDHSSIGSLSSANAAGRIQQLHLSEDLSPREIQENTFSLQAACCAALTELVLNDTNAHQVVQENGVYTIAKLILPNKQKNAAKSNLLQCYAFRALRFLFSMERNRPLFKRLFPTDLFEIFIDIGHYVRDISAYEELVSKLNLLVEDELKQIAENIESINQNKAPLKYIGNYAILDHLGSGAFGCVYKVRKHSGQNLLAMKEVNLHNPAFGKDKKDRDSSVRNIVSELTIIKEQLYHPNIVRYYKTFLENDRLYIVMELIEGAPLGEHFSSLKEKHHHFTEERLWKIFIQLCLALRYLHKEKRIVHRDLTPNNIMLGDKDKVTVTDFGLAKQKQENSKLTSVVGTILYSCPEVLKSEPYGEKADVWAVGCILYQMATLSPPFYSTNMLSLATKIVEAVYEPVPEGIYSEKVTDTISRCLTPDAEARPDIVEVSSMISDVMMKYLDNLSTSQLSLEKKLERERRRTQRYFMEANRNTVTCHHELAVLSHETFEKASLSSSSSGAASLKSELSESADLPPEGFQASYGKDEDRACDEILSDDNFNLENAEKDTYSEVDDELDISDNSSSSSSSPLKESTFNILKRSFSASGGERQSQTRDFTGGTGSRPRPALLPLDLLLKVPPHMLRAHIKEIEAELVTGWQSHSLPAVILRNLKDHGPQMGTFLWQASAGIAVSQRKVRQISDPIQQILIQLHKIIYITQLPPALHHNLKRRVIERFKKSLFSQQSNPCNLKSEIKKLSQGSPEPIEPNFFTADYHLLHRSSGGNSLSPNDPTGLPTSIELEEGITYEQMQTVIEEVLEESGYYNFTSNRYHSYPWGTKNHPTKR

| SMILES | observed | method | tested at | remaining binding |
| --- | --- | --- | --- | --- |
| O=C(NCCCN1CCOCC1)c1ccc(Nc2nccc(-c3cc4ccccc4s3)n2)cc1 | binding | competition with immobilised ligand | 1 µM | 59% |
| Cc1c[nH]c2nccc(Oc3c(F)cc(Nc4cc(Cl)nc(N)n4)cc3F)c12 | cell-free assay | competition with immobilised ligand | 0.1 µM | 75% |
| CNC(=O)[C@@H]1CC[C@@H](n2c(-c3ccc4cnccc4c3)nc3ccc(C(=O)NCc4cccc(C(N)=O)c4)cc32)C1 | binding | competition with immobilised ligand | 1 µM | 92% |
| CC1CCCN1c1nccc(-c2cnn3ncccc23)n1 (centres unmarked) | binding |  | 1 µM | 100% |
| COc1cc(-c2cn(C3CCc4ccccc4N(CC(F)(F)F)C3=O)nn2)ccc1-n1ccc(C)n1 (centres unmarked) | cell-free assay | competition with immobilised ligand | 1 µM | 81% |
| c1cnn2ncc(-c3ccnc(N4CCC45COC5)n3)c2c1 | binding |  | 1 µM | 98% |
| O=C(Nc1c[nH]nc1C(=O)NC1CCNCC1)c1cc(F)cc(F)c1 | binding | competition with immobilised ligand | 1 µM | 100% |
| C[C@@H](c1ccc(-n2cnc3c(N)ncnc32)cc1)N1CCc2nn(C)c(Cc3ccccc3)c2C1=O | binding | competition with immobilised ligand | 0.1 µM | 80% |
| Nc1c(C(=O)NCc2ccc(C(=O)NCCCC3CCCCC3)cc2)cnn1-c1ccccc1 | cell-free assay | competition with immobilised ligand | 0.1 µM | 100% |
| O=C(NCCCN1CCOCC1)c1ccc(Nc2ncc(Cl)c(-c3ccc(Cl)s3)n2)cc1 | binding | competition with immobilised ligand | 1 µM | 48% |
| O=C(Nc1cccnn1)N1CCC(=Cc2cccc(Oc3ccc(C(F)(F)F)cn3)c2)CC1 | cell-free assay | competition with immobilised ligand | 1 µM | 100% |
| Nc1ncc2c(n1)-c1c([nH]c3ccc(C#CC4CC4)cc13)CCCC2 | binding | competition with immobilised ligand | 1 µM | 79% |
| CN(c1nccc(-c2cnn3ncccc23)n1)C1CC1 | binding |  | 1 µM | 100% |
| O=C(c1ccc(Nc2ncc(Cl)c(-c3ccc(Cl)s3)n2)cc1)N1CCC(N2CCCC2)CC1 | binding | competition with immobilised ligand | 1 µM | 30% |
| CN(C)c1nccc(-c2cnc3ncccn23)n1 | binding |  | 1 µM | 59% |
| C=CC(=O)N1CCC(C(=O)NCC(=O)N2CCN(c3nc(-c4cnc(N)nc4C(F)F)nc(N4CCOCC4)n3)CC2)CC1 | binding | competition with immobilised ligand | 1 µM | 76% |
| C[C@@H](c1cccc(C#N)c1)n1cc(Cl)cc(C(N)=O)c1=N | cell-free assay | competition with immobilised ligand | 1 µM | 91% |
